PubChem BioAssay AID463111 (Johns Hopkins Ion Channel Center, 2010)
Out of some 310,000 compounds screened, about 2,800 (0.9%) were called active. The sample holds actives, similar compounds and a random draw of the others, so the mix is not that of the screen.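 Rule for the calls: active = B-score of the integrated calcium signal more than 4 SD below the library mean, with starting fluorescence not abnormally high; inactive = the rest.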

Assay: enhancers of RGS4 function in calcium signaling – cell-based, HEK293 M3R inducible RGS4, calcium flux, primary screen (AID 463111);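 for B-score: negative B-score means reduced calcium response which marks RGS4 activation or potentiation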
Conditions: HEK293 M3R/inducible RGS4, carbachol calcium flux Fluo4, at 10 µM; stronger effect = lower value
Summary of the method: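 Detection: kinetic calcium fluorescence imaging with Fluo4-AM dye, 2 µM / Material: HEK293 cells with stable M3R and inducible RGS4 / Schedule: recording 10 s baseline at 1 Hz, 100 s post-agonist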

Row | Compound | B-score
1 | Cn1cnnc1Sc1ccc(CN2CCN(C3CCCC3)C(CCO)C2)o1 (centres undefined) | inactive
2 | CCOc1ccccc1NC(=O)Cn1ncc2ccc([N+](=O)[O-])cc21 | inactive
3 | OC(CN=c1sc2ccccc2n1CC(O)COc1ccccc1)COc1ccccc1 (centres undefined) | -10.8 (active)
4 | C=CCn1c(=O)c(C(=O)NCc2ccc3c(c2)OCO3)c(O)c2ccccc21 | inactive
5 | CNS(=O)(=O)c1cccc(C(=O)NCC2CCCCC2)c1 | inactive
6 | CC(C)(C)c1ccc(C(=O)N2CCN(CCNC(=O)C(=O)Nc3ccc(F)cc3)CC2)cc1 | inactive
7 | O=C(/C=C/c1ccc(F)cc1)Nc1cccc(S(=O)(=O)Nc2cccc(C(F)(F)F)c2)c1 | inactive
8 | CCc1ccccc1NC(=O)[C@@H]1CCC(=O)N1C1OC(=O)c2c1ccc(OC)c2OC (some centres undefined) | -8.3 (active)
9 | COc1ccc(OCc2cc(C(=O)N3CCCC3)no2)c2ccccc12 | -7 (active)
10 | C=CCn1c(=N)n(CC(O)COc2ccc(OC)cc2)c2ccccc21 (centres undefined) | inactive
11 | COc1cccc(/C=N/NC(=O)c2[nH]nc3c2CCc2ccccc2-3)c1O | inactive
12 | O=S(=O)(c1ccc(Br)cc1)n1ccc2ccccc21 | -7.7 (active)
13 | FC(F)(F)c1cccc(NC(=S)Nc2cccc(Cl)c2)c1 | inactive
14 | CC(C)c1ccc(NC(=O)Cn2ncc3ccccc32)cc1 | inactive
15 | CCCCCCCC(=O)NC(Nc1ccccc1OC)C(Cl)(Cl)Cl (centres undefined) | -8.57 (active)
16 | O=C(Nc1ccccc1C(=O)N1CCOCC1)C1CCC(=O)N1C1CCCC1 (centres undefined) | inactive
17 | CN1C2CCC1CC(NC(=O)c1ccc([N+](=O)[O-])cc1)C2 (centres undefined) | inactive
18 | CCCCCCCCCCCCN1C(=O)CSC1c1cccnc1 (centres undefined) | -10 (active)
19 | C=CCN(N=Nc1cccc([N+](=O)[O-])c1)c1cccc([N+](=O)[O-])c1 | inactive
20 | COc1ccc(/C=C(\C#N)c2c[nH]c3ccccc23)cc1 | -9.16 (active)
21 | O=C(Oc1ccc(-c2nnco2)cc1)c1ccc(F)c(S(=O)(=O)N2CCOCC2)c1 | -7.43 (active)
22 | O=C(NCCc1c[nH]c2ccccc12)c1cc2ccccc2oc1=O | inactive

Row | Compound | B-score
23 | COC(=O)c1ccccc1NC(=O)CSc1nnnn1C | inactive
24 | CCCCCN(C(=O)NC(=O)Nc1ccccc1OC)S(C)(=O)=O | inactive
25 | COc1ccc(NC(=O)CN(C)C(=O)c2cc(-c3ccc(C)o3)nc3ccccc23)cc1 | inactive
26 | CN(C(=O)CN1C(=O)CCSc2ccc(S(=O)(=O)N3CCCC3)cc21)c1ccccc1 | inactive
27 | Clc1ccc(-c2ncc3ccccn23)c(Cl)c1 | inactive
28 | O=C(c1ccc(F)c(S(=O)(=O)N2CCOCC2)c1)N(CCc1ccccc1)Cc1ccccc1 | inactive
29 | COc1cccc(NC(=O)N2C3CCCC2CC(NC(C)=O)C3)c1 (centres undefined) | inactive
30 | Cc1cc(NC(=O)CCN2CCN(Cc3ccccc3)CC2)ccc1Br | inactive
31 | CCOc1ccc(N(C)Cc2cc(=O)oc3ccc(OC)cc23)cc1 | inactive
32 | CCCCn1c(N)c(N(CC(C)C)C(=O)C2CSC3(C)CCC(=O)N23)c(=O)[nH]c1=O (centres undefined) | inactive
33 | C[C@@H](C(=O)N1CCNCC1)n1cc(CCC(=O)O)nn1 | inactive
34 | Cc1ccnc(SCCn2c(N(C)Cc3ccccc3)nc3c2c(=O)n(C)c(=O)n3C)n1 | -7.93 (active)
35 | CC(C)NC(=O)C(=O)NCCCOC(C)C | inactive
36 | Cc1ccc(CNC(=O)Cn2cnc(S(=O)(=O)N3CCCCC3)c2)o1 | inactive
37 | Cc1ccc(OCCCCN2CCCCC2)c(Br)c1 | -7.76 (active)
38 | CC(C)(C)c1ccc(/C=C/C(=O)Nc2ncccn2)cc1 | inactive
39 | O=C1Nc2ccc(Br)cc2/C1=N/N=C/C1=C(N2CCOCC2)C(=C\c2ccccc2)/CC1 | inactive
40 | COc1ccc(NC(=O)c2cc3nc(-c4ccccc4)cc(C)n3n2)cc1OC | inactive
41 | COc1ccccc1NC(=O)CCCc1c[nH]c2ccccc12 | inactive
42 | Cc1cccc(C)c1NC(=O)C1(C)c2cccc[n+]2CC(=O)N1Cc1cccs1 (centres undefined) | inactive
43 | CN(C)CCCN(C(=O)c1ccc(S(=O)(=O)N2CCCCCC2)cc1)c1nc2ccc(Br)cc2s1 | inactive
44 | COc1ccc(/C=C/C(=O)c2ccc(NS(=O)(=O)c3ccc(C)cc3)cc2)cc1O | inactive

Row | Compound | B-score
45 | CN(C)S(=O)(=O)N1CCC(Oc2cccc(C(=O)NCCCC3CCCC3)c2)CC1 | -7.71 (active)
46 | CCOC(=O)C1(Cc2ccccc2C)CCCN(C(=O)c2ccc(COC)o2)C1 (centres undefined) | inactive
47 | CCCC(=O)NC(Nc1ccccc1OC)C(Cl)(Cl)Cl (centres undefined) | inactive
48 | CCOC(=O)c1csc(NC(=O)c2ccc(S(=O)(=O)N3CCCC3)cc2)n1 | inactive
49 | COc1ccc(Cl)cc1NS(=O)(=O)c1cccc(C(=O)NCC2CCCO2)c1 (centres undefined) | inactive
50 | Cc1ccc(NS(=O)(=O)c2c(C)[nH]c(C)c2C(=O)N2CCCCC2)c(C)c1 | inactive
51 | CC(C)c1nnc(NC(=O)COC(=O)/C=C/c2ccc([N+](=O)[O-])cc2)s1 | inactive
52 | COc1cccc(C2c3[nH]c4ccccc4c3CCN2Cc2cccc(C)n2)c1 (centres undefined) | inactive
53 | CC(NCc1nc2ccccc2n1C)C12CC3CC(CC(C3)C1)C2 (centres undefined) | inactive
54 | CCOc1ccc(N2C(=O)Nc3ccccc3C2(O)C(=O)NCc2ccco2)cc1 (centres undefined) | inactive
55 | CCC1=Nc2cc(C(=O)NCCN3CCCC3)ccc2Sc2ccc(C)cc21 | inactive
56 | COC(=O)c1ccc(CN2CCC(CO)(Cc3ccc(OC)cc3)CC2)cc1 | -8.7 (active)
57 | CCS(=O)(=O)Nc1ccc(C2=NN(C(C)=O)C(c3cccs3)C2)cc1 (centres undefined) | inactive
58 | Cc1ccc(-c2cc(C(=O)Nc3nn[nH]n3)c3ccccc3n2)c(C)c1 | inactive
59 | COCCCNC(=S)NC(=O)c1ccccc1 | inactive
60 | O=C(CCCCCn1c(=S)[nH]c2cc3c(cc2c1=O)OCO3)N1CCN(c2ccc(F)cc2)CC1 | inactive
61 | CCCCN1C(=O)/C(=C2/Sc3ccc(Cl)cc3N2CC)SC1=S | inactive
62 | CCOC(=O)c1c(NC(=O)C2CC=CCC2C(=O)O)sc(C)c1CC (centres undefined) | inactive
63 | Cc1cc(C)n(Cc2cnc(N3CCOCC3)s2)n1 | inactive
64 | Cc1ccc(NC(=O)c2sccc2C)cc1[N+](=O)[O-] | inactive
